pIC50: −log10 of the molar value. Calls of active or inactive are those of the source. The calls are words filed in the database; no cut-off is given here.
How the values were obtained:
[1] = system: Escherichia coli; experiment: Antimicrobial activity against Escherichia coli by disc diffusion method; assay type: functional, organism-based
Method in brief: (§1)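 Disk diffusion assay run against a panel of two bacteria (Staphylococcus aureus, Escherichia coli) and four plant-pathogenic fungi (Alternaria brassicae, Fusarium oxysporum, Coniella diplodiella, Physalospora piricola). The positive control was chloramphenicol for the bacterial strains and amphotericin B for the fungal strains.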

[2] = system: Coniella diplodiella; experiment: Antimicrobial activity against Coniella diplodiella by disc diffusion method; assay type: functional; method in brief: as §1
[3] = system: Fusarium oxysporum; experiment: Antimicrobial activity against Fusarium oxysporum by disc diffusion method; assay type: functional, organism-based; method in brief: as §1
[4] = system: Botryosphaeria berengeriana; experiment: Antimicrobial activity against Physalospora pyricola by disc diffusion method; assay type: functional, organism-based; method in brief: as §1
[5] = system: Staphylococcus aureus; experiment: Antimicrobial activity against Staphylococcus aureus by disc diffusion method; assay type: functional, organism-based; method in brief: as §1
[6] = system: Alternaria brassicae; experiment: Antimicrobial activity against Alternaria brassicae by disc diffusion method; assay type: functional; method in brief: as §1
[7] = system: A549; experiment: Cytotoxicity against human A549 cells; assay type: functional, cell-based
[8] = system: NCI-H460; experiment: Cytotoxicity against human NCI-H460 cells; assay type: functional, cell-based
[9] = system: HepG2; experiment: Cytotoxicity against human HepG2 cells; assay type: functional, cell-based
[10] = system: DU-145; experiment: Cytotoxicity against human DU145 cells; assay type: functional, cell-based
[11] = system: MDA-MB-231; experiment: Cytotoxicity against human MDA-MB-231 cells; assay type: functional, cell-based
[12] = system: MCF7; experiment: Cytotoxicity against human MCF7 cells; assay type: functional, cell-based
[13] = system: SW1990; experiment: Cytotoxicity against human SW1990 cells; assay type: functional, cell-based

Structure (SMILES) | inhibition [1] | inhibition [2] | inhibition [3] | inhibition [4] | inhibition [5] | inhibition [6] | pIC50 [7] | pIC50 [8] | pIC50 [9] | pIC50 [10] | pIC50 [11] | pIC50 [12] | pIC50 [13]
COc1cc(-c2cc(C)cc(C)c2-c2ccccc2)oc(=O)c1 | Active | Active | Active | Active | Active | Active |  |  |  |  |  |  | 
COc1cc(/C=C/C(C)=C/C(C)=C/c2ccccc2)oc(=O)c1 | Active | Active | Active | Active | Active | Active |  |  |  |  |  |  | 
COc1cc(/C=C/C(C)=C/C(C)=C\c2ccccc2)oc(=O)c1 | Active | Active | Active | Active | Active | Active |  |  |  |  |  |  | 
COc1cc(/C=C/C(C)=C/C(C)=O)oc(=O)c1 | Active | Active | Active | Active | Active | Active |  |  |  |  |  |  | 
COc1cc(/C=C/C(C)=C\C(C)=C\c2ccccc2)oc(=O)c1 | Active | Active | Active | Active | Active | Active |  |  |  |  |  |  | 
COc1cc(\C=C/C(C)=C/C(C)=C/c2ccccc2)oc(=O)c1 | Active | Active | Active | Active | Active | Active |  |  |  |  |  |  | 
COc1cc(/C=C/C(C)=C/C(C)=C/c2ccccc2)oc(=O)c1C [ASNIPYRONE A] | Active | Active | Active | Active | Active | Active | 4.21 |  |  |  |  |  | 
O=c1[nH]cc(F)c(=O)[nH]1 [FLUOROURACIL] |  |  |  |  |  |  | 4.28 | 5.07 | 3.96 | 5.48 | 4.23 | 4.51 | 
COc1cc(-c2cc(C)cc(C)c2-c2ccccc2)oc(=O)c1C [NIGERAPYRONE B] | Active | Active | Active | Active | Active | Active |  |  | 4.21 |  |  |  | 
COc1cc(/C=C/C(C)=C/C(C)=O)oc(=O)c1C [NIGERAPYRONE D] | Active | Active | Active | Active | Active | Active | 4.09 |  | 4.09 |  |  | 3.92 | 
COc1cc(/C=C/C(C)=O)oc(=O)c1C [NIGERAPYRONE E] | Active | Active | Active | Active | Active | Active | 4.37 | 4.37 | 4.07 | 4.07 | 4.32 | 3.98 | 4.42
